This sample holds only a part of the variants without activity.
B1: tRNA (parent)
chain: GUUCCGUUGGCGUAAUGGUAACGCGUCUCCCUCCUAAGGAGAAGACUGCGGGUUCGAGUCCCGUACGGAACG

Variants of: B1
Experiment: yeast fitness relative to wild type (ratio to wild type); higher = fitter; tRNA-Arg(CCU), competitive growth, 37 C, YPD
In short: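 Variants of the tRNA-Arg(CCU) gene were chemically synthesised with a 3% per-site mutation rate across 69 sites and placed at the native genomic locus in Saccharomyces cerevisiae. Six parallel replicates of the pooled strains were competed in YPD at 37°C for 24 hours, and gene amplicons from the start and end populations were read by 100-nucleotide paired-end sequencing. Darwinian fitness relative to wild type was derived from changes in genotype frequencies. Genotypes required ≥ 100 starting reads, and estimates < 0.5 were set to 0.5.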

Variant	yeast fitness
C33A A45U C66A	≤ 0.5
U32A C46A U53A	≤ 0.5
C33A C49G G67C	0.548
C33A C49U C62G	0.735
U32C A40C G51A C61U A69C	≤ 0.5
C33A A57U C66U	0.555
U32C A45U C49G C55G G67C	≤ 0.5
C33G A36G G51C U64A C66U A69C	≤ 0.5
U32A C60A	≤ 0.5
U32C C55U A57C G67A	0.638
U32G U35G A36C U54C	≤ 0.5
U32C U54G C62U	0.565
U32A A43U	0.879
U32A A43G	0.666
U32A A42U C61G C62U	0.661
U32A G58A	0.781
C33G A36C A57U	≤ 0.5
U32A G50A	0.783
C33A C49U C55G	≤ 0.5
U32A A45U U54G	≤ 0.5
U32A C55A	0.572
C33A U53A C60G	0.681
U32C C46G G56C	≤ 0.5
C33A A37U A57G	0.545

Variant	yeast fitness
C33A A37U A57C	≤ 0.5
U32A G52A	≤ 0.5
C33A G58C	0.647
C33A A37G G39C C55U	≤ 0.5
U32C A43U	0.921
U32C A43G	0.998
U32C A65U G68U	0.622
C33A G38C A43G U53C	0.547
U32G G38A	0.586
U32C C66G A70U	0.811
U32C C60G A69U	≤ 0.5
U32G A45G C49U	≤ 0.5
U32C U53C	0.766
U32C U53A	0.691
U32A U35G A36U G38A U47C	≤ 0.5
C33A A37C G56A A65G C66U	≤ 0.5
U32G U35A A65U	≤ 0.5
C33A G56C	0.634
C33A C55U C61A	0.559
U32A A37G G48A C60G G68A	≤ 0.5
C33A U35C C60A	≤ 0.5
U32C G41C G58U	0.533
C33A C46A G67A	≤ 0.5
C33A A40G A42G	0.564

Variant	yeast fitness
U32G A40U U64G	0.543
U32C C55U G67A	≤ 0.5
C31U U54G	0.535
U32C C55U A69U	0.55
U32C C33U A42U	0.66
U32A G58C G63C	≤ 0.5
U32C A42U C62G	0.578
U32G G48A	0.616
U32G C33G	0.59
U32G C33A	0.601
C33G A36C	≤ 0.5
C33G A36U	0.589
C31U U54G C55U	0.566
U32C G39A A40U G63C	≤ 0.5
U32C A43U A70U	0.735
U32A C62A	0.549
U32A C62U	0.645
U32A U47C	0.826
U32G A42G	0.56
C33A C49U C66U	0.524
U32G U35G A36C	≤ 0.5
U32C C62A	0.727
U32C C62U	1.02
U32C C62G	0.796

Variant	yeast fitness
C33A C49A C60A	0.714
U32C C33U A70G	0.681
U32C U59G	0.878
U32G C61U G67U	≤ 0.5
C31U U59A C60G	0.516
C33A G48C A69G	0.684
U32C C46U G51C C62U	≤ 0.5
U32C A70G	0.942
U32G A37C A57C G63A	≤ 0.5
C33A A40U U53C C55U C62U	≤ 0.5
C33A G44A G68U	≤ 0.5
U32A C61G	0.526
U32A C61U	0.855
U32G A45C G68A	≤ 0.5
U32A G67C	0.732
U32C U54A A65G	≤ 0.5
U32C A57C	0.659
U32C A57U	0.813
U32A G58A A70C	0.513
U32A G41C C49G C55U	≤ 0.5
U32C A57U A70C	≤ 0.5
C33A A45G C49U A70U	≤ 0.5
C31U U53C C62G	0.625
U32C C34A A37U C46U	≤ 0.5

Variant	yeast fitness
U32C G63A	0.832
C33A G50A A69U A70C	≤ 0.5
U32C C49U	0.971
C33A G39A G52C C55G	≤ 0.5
U32A C34G	≤ 0.5
C33A C60G A70G	≤ 0.5
U32A G48A	0.673
U32A U53C A69C	≤ 0.5
U32G C46A	0.667
U32G C46U	0.562
C33A G39C C49U U54A G63C G67A	≤ 0.5
U32A U59G	0.831
U32C G51C C61U	≤ 0.5
U32G A65G	0.718
C33A A36U C66U	≤ 0.5
U32C C33G A37G G52A C55U A65U	0.555
U32C A42U U64A A65G	≤ 0.5
C33A C55G C66U	≤ 0.5
U32C C46G A57U	0.673
U32C C34G G41C	≤ 0.5
C33A C34U	≤ 0.5
U32C C62U A69C	1.15
U32C A40U U59C	0.718
U32C C60G A65U	≤ 0.5

Variant	yeast fitness
U32G C49G C55A	0.65
C33A A36C G48A C66G	≤ 0.5
C33A G39C	0.677
U32C G39C C55U	≤ 0.5
U32G A45G	0.673
U32G A45C	0.692
C33A G51C C62G	≤ 0.5
C33A C49A	0.597
C33A C49U G52A	≤ 0.5
C33A G67A	0.586
C33A G67C	0.621
U32A A40C A69C	0.562
U32A G56C A69U	0.53
U32G G39C A57U C62G	≤ 0.5
C33A A36U G41A G48A	≤ 0.5
U32C U64C	0.946
U32C U64G	0.754
U32A U54C C55U	≤ 0.5
U32G A43C	0.694
C33A A43G A45C	≤ 0.5
C33A C46U C61G	≤ 0.5
U32C G67U A69C	≤ 0.5
C33A G50U	0.524
U32A C46A A65G C66A G68C	≤ 0.5

Variant	yeast fitness
C33A C61G	0.775
U32C C66U	0.966
C33A G44A	0.617
U32A A65G	0.719
C33A G50C U53C U64C G68U	0.586
U32C A42C G44A U53A	≤ 0.5
U32C A37G	0.819
U32A A37U A45C	≤ 0.5
U32G A36U A45G	≤ 0.5
U32A A42U U54C	≤ 0.5
U32A C34A A65C	0.523
U32C A36U G38A G50A G67A	≤ 0.5
U32C A40U C60U G67C A70G	≤ 0.5
U32C C46G A65G	0.917
U32C C66U G68C	0.554
U32C C34A	0.729
C33A G51A	0.659
C33A G56C A70C	0.574
U32C C46G	0.865
C33A U54C	0.561
C33A U54G	0.518
U32A A37C C55G	0.503
U32G C34A A40C C60U	≤ 0.5

From the RNAGym collection of RNA variant scans (doi:10.1126/science.aae0568)
